Here are results for one compound from article PMC4973392 (Angewandte Chemie (International ed. in English), 2016).

The target in test [1] is T1, Ubc9 (Homo sapiens, UniProt P63279). The test is classed as biochemical. The note with it: SUMO-1 conjugation to peptide substrate.
The next test has as its system IκBα sumoylation. In words: conjugation of SUMO to full-length recombinant IκBα. The test is classed as biochemical.
The target of the next test is T2, E1-SUMO thioester (Homo sapiens, UniProt Q9UBE0+Q9UBT2).
T2 sequence (Q9UBE0 1-346): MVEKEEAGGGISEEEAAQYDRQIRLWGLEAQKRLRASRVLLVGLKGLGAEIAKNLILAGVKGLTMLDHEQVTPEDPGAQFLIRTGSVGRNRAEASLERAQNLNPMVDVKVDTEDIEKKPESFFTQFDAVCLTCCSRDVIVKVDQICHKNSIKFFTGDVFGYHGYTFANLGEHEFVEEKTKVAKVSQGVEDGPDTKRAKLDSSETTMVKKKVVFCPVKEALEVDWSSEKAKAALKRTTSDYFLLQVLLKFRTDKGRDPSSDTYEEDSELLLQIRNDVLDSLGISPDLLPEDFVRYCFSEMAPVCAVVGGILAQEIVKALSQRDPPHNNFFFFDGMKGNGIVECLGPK
T2 sequence (Q9UBT2 1-640): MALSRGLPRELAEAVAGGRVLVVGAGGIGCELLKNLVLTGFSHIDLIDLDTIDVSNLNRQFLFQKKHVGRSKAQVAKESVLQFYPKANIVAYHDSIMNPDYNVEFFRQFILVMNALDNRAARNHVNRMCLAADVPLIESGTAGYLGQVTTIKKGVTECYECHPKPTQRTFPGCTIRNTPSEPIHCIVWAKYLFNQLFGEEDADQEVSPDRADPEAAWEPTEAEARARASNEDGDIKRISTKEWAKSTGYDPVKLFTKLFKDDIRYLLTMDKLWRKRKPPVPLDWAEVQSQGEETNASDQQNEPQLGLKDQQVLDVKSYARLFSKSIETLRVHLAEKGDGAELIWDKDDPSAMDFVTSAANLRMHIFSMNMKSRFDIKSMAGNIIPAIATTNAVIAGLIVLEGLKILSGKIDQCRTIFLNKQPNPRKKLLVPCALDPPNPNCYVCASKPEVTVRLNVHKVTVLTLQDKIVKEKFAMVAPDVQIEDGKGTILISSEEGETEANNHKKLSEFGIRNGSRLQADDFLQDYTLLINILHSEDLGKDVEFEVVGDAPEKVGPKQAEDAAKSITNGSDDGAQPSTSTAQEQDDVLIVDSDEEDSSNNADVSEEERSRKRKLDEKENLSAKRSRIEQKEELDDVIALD
Kind of test: E1-SUMO thioester formation with fluorescently labeled SUMO-1. The test is classed as biochemical. The note with it: at relevant concentrations. The procedure, abridged: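 E1–SUMO thioester formation was followed using fluorescently labeled SUMO-1 in the presence of the test compound. The negative-control lane omitted E1.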

For a further test, the system named is RanGAP1 sumoylation. In words: conjugation of SUMO to recombinant protein fragment of RanGAP1. Type of test: biochemical.
Another test has as its target Ubc9-K59A mutant (Homo sapiens, UniProt P63279, K59A). In words: sumoylation of fluorescent substrate peptide with Ubc9-K59A mutant. Type of test: biochemical. The note with it: at any concentration.
The target of test [2] is T1, Ubc9. In words: 1H-15N HSQC NMR chemical shift perturbation. Type of test: binding. The procedure, abridged: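 1H-15N HSQC spectra recorded with 200 μM Ubc9 in a solution saturated with the test compound. Chemical shifts of selected residues were compared between apo and compound-bound protein.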
The target in a further test is Ubc9-E42A mutant (Homo sapiens, UniProt P63279, E42A). In words: sumoylation of fluorescent substrate peptide with Ubc9-E42A mutant. The test is classed as biochemical. The note with it: at any concentration.
Another test addresses E2-SUMO thioester (Homo sapiens, UniProt P63279). In words: E2-SUMO thioester formation with fluorescently labeled SUMO-1. Type of test: biochemical. The note with it: at concentrations that correlated well with the IC50.

T1 sequence (P63279 whole entry): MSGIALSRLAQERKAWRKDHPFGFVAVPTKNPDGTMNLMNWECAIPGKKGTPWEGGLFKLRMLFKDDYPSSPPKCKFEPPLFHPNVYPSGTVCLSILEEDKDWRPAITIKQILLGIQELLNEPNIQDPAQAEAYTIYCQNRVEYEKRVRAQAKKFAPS
Chain of E2-SUMO thioester (P63279 whole entry): as above
Chain of Ubc9-K59A mutant (P63279 whole entry K59A): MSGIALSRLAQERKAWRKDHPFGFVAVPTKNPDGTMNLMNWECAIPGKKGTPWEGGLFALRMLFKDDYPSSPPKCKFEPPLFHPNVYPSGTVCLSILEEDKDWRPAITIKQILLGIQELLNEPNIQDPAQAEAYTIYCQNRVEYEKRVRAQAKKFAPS
Chain of Ubc9-E42A mutant (P63279 whole entry E42A): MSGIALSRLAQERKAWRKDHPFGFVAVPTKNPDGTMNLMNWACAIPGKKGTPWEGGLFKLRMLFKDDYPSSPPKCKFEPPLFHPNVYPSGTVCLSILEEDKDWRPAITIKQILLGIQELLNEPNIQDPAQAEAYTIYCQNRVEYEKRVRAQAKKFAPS

Regarding `Oc1ccccc1-c1ccccc1O` [compound 1, 2,2′-bisphenol], the IC50 (as a rule, the concentration at which inhibition is half-maximal) at Ubc9 [1] came out at 5.8 ± 0.1 mM. Moreover, the “effect on conjugation of SUMO to IκBα” value in the test on IκBα sumoylation is reported as “inhibited”. Also, at E1-SUMO thioester, the “effect on formation of the E1-SUMO thioester” value was “no effect”. The “effect on conjugation of SUMO to RanGAP1 fragment” value in the test with RanGAP1 sumoylation is “inhibited”. The “inhibition of Ubc9 K59A mutant” value on Ubc9-K59A mutant is reported as “neither mutant was inhibited”. Besides, the “binding to Ubc9 in solution (chemical shift perturbations)” value at Ubc9 [2] is given as “specific binding”. Also, the “inhibition of Ubc9 E42A mutant” value on Ubc9-E42A mutant is on record as “neither mutant was inhibited”. Further, on E2-SUMO thioester, the “effect on formation of the E2-SUMO thioester” value is reported as “inhibited”.
